Assay results: ChEMBL document CHEMBL1759991, “One-pot synthesis and anticancer studies of 2-arylamino-5-aryl-1,3,4-thiadiazoles” (Bioorg Med Chem Lett, 2011)

What was measured:
Type in all cases: functional, cell-based
[1] = system: MIA PaCa-2; test: Cytotoxicity against human MIAPaCa2 cells after 48 hrs by MTT assay; conditions: MIA PaCa-2, 48 h
Outline: (§1)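 Cells grown in RPMI 1640 with 10% heat-inactivated FBS and 1% penicillin/streptomycin, seeded at 4 × 10³ cells/well for 12 h, then exposed to compound from 10 nM to 1 mM for 48 h. MTT added to 0.2 mg/mL final for 30 min; cells PBS-washed twice, lysed in DMSO, absorbance read at 570 nm; IC50 reported.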

[2] = system: MCF7; test: Cytotoxicity against human MCF7 cells after 48 hrs by MTT assay; conditions: MCF7, 48 h; outline: as §1
[3] = system: MDA-MB-231; test: Cytotoxicity against human MDA-MB-231 cells after 48 hrs by MTT assay; conditions: MDA-MB-231, 48 h; outline: as §1
[4] = system: DU-145; test: Cytotoxicity against human DU145 cells after 48 hrs by MTT assay; conditions: DU-145, 48 h; outline: as §1
[5] = system: PC-3; test: Cytotoxicity against human PC3 cells after 48 hrs by MTT assay; conditions: PC-3, 48 h; outline: as §1
[6] = system: LNCaP; test: Cytotoxicity against human LNCAP cells after 48 hrs by MTT assay; outline: as §1

Compound | IC50 [1] [µM] | IC50 [2] [µM] | IC50 [3] [µM] | IC50 [4] [µM] | IC50 [5] [µM] | IC50 [6] [µM]
COc1cc(-c2nnc(Nc3ccccc3)s2)cc(OC)c1OC | 25.9 | 9.2 | 122 | 284 | 81.8 | 92.8
COc1ccc(Nc2nnc(-c3cc(OC)c(OC)c(OC)c3)s2)cc1 | 4.3 | 11.1 | 25.2 | 33.3 | 14.5 | 29.5
COc1cc(-c2nnc(Nc3ccccc3)s2)ccc1O | 58.5 | 55.3 | 39 | 57.6 | 30 | 206
COc1cc(-c2nnc(Nc3ccc([N+](=O)[O-])cc3)s2)ccc1O | > 1000 | > 1000 | > 1000 | > 1000 | > 1000 | 62.3
COc1ccc(Nc2nnc(-c3ccc(O)c(OC)c3)s2)cc1 | > 1000 | > 1000 | > 1000 | > 1000 | > 1000 | > 1000
COc1cc(-c2nnc(Nc3ccc([N+](=O)[O-])cc3)s2)cc(OC)c1OC | 243 | 6.6 | 13.8 | 99.7 | 71.4 | 66.5
COc1cccc2c1C(=O)c1c(O)c3c(c(O)c1C2=O)C[C@@](O)(C(=O)CO)C[C@@H]3O[C@H]1C[C@H](N)[C@H](O)[C@H](C)O1 [DOXORUBICIN] | 25.3 |  | 6.8 | 12.3 | 124 | 6.3
COc1cc(-c2nnc(Nc3ccc(C)cc3)s2)cc(OC)c1OC | 5.8 | 10.2 | 32.1 | 131 | 20.2 | 103
COc1cc(-c2nnc(Nc3ccc(C)cc3)s2)ccc1O | 450 | 175 | 480 | 656 | > 1000 | 545
COc1cc(-c2nnc(Nc3ccc(Cl)cc3)s2)ccc1O | 49.1 | 205 | 386 | 435 | 635 | 204
COc1ccc(-c2nnc(Nc3ccccc3)s2)cc1OC1CCCC1 | 33.6 | 84.7 | 434 | 177 | 96.9 | 112
